Here are results for 6 compounds from ChEMBL document CHEMBL4049424, “Hydroxypyridinone and 5-Aminolaevulinic Acid Conjugates for Photodynamic Therapy” (J Med Chem, 2017).

Some results are limits rather than exact numbers.

Data set [1] in a line: Drug metabolism in human KB cells assessed as formation of protoporphyrin 9 after 2 to 24 hrs by fluorescence spectrometer. It counts as ADME, cell-based. Put shortly:
(§1)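 KB monolayers (48 h after seeding ~5×10^4/well) washed, then given prodrug or ALA at 50 μM in serum-free medium at 37 °C. PpIX fluorescence read in wells at 2, 4, 6 and 24 h, excitation 405 nm, emission 635 nm. Untreated wells subtracted for autofluorescence; mean intensity in arbitrary units, triplicate.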

Data set [2] in a line: Drug metabolism in human KB cells assessed as protoporphyrin 9 formation at 500 uM preincubated for 1 hr at 4 degC followed by compound washout and subsequent incubation for 4 hrs at 37 degC by fluorescence spectrometer. The data set is classed as ADME, cell-based. Put shortly: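 KB cells exposed 1 h to 500 μM prodrug in clear medium at either 4 °C or 37 °C, plates foil-wrapped. Compound then removed, PBS rinse, fresh medium, both plates 4 h at 37 °C. PpIX read in wells at 405/635 nm after subtracting untreated wells.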

The nature of data set [3]: Drug metabolism in human KB cells assessed as formation of protoporphyrin 9 at 100 uM after 6 to 24 hrs by fluorescence spectrometer. It counts as ADME, cell-based. In outline: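 Time course in KB cells at 37 °C after 100 μM conjugate, ALA, or 1:1 ALA + HPO mixture in serum-free medium. Well PpIX fluorescence read at 405 nm excitation / 635 nm emission, control autofluorescence subtracted, triplicate means.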

In data set [4] the test system is KB. As to the kind of experiment: Phototoxicity in human KB cells assessed as reduction in cell viability preincubated for 4 hrs followed by irradiation with blue light at 2.5 J/cm2 and subsequent incubation for 18 hrs measured after 24 hrs post treatment by MTT assay. It counts as functional. Conditions: for CC50: light or radiation study, read-out: LD50 (the source's name); call rule not given here. In outline:
(§2)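 Cells seeded ~5 × 10^4 per well, grown 48 h, washed with PBS, then 4 h with compound (five concentrations within 1–100 μM, triplicate, three untreated control wells per plate). Irradiated with blue light, peak ~420 nm, 2.5 J/cm². Medium replaced, cells kept a further 18 h. MTT read at A570 24 h after treatment; survival expressed as percentage of control. LD50 taken from two sets of experiments.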
Background: Tetrazolium assays rely on reduction of a dye to a coloured formazan, in cell work by metabolically active cells.

Data set [5] has as its system MCF7. As to the kind of experiment: Phototoxicity in human MCF7 cells assessed as reduction in cell viability preincubated for 4 hrs followed by irradiation with blue light at 2.5 J/cm2 and subsequent incubation for 18 hrs measured after 24 hrs post treatment by MTT assay. It counts as functional. Conditions: for CC50: MCF7, light or radiation study, read-out: LD50 (the source's name). In outline: as §2

Data set [6] concerns MCF7R. As to the kind of experiment: Phototoxicity in human doxorubicin resistant MCF7/R cells assessed as reduction in cell viability preincubated for 4 hrs followed by irradiation with blue light at 2.5 J/cm2 and subsequent incubation for 18 hrs measured after 24 hrs post treatment by MTT assay. Conditions: for CC50: light or radiation study, read-out: LD50 (the source's name). It counts as functional. Put shortly:
as §2

For data set [7], the system named is KB. As to the kind of experiment: Dark toxicity against human KB cells at 200 uM preincubated for 4 hrs followed by compound washout measured after 24 hrs by MTT assay. The data set is classed as cell-based. In outline:
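Dark toxicity in KB cells: 200 μM compound for 4 h with no light, removed, cells kept 24 h. Viability by MTT (2 h, A570 after DMSO solubilisation), given as % of untreated controls. Triplicate.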

A short description of data set [8]: Drug metabolism in human KB cells assessed as formation of protoporphyrin 9 preincubated for 2 hrs followed by compound washout measured after 24 hrs by HPLC-based fluorescence analysis. The data set is classed as ADME, cell-based. In outline:
(§3)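 Cells given ALA or conjugate for 2 h at 37 °C, then fresh medium without compound. At 24 h, lysed in CelLytic (15 min, room temperature), scraped and spun 1800g for 10 min. Supernatant PpIX read by fluorescence at 405/635 nm and normalised per mg protein (BCA). Untreated blanks subtracted.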

A short description of data set [9]: Drug metabolism in human doxorubicin resistant MCF7/R cells assessed as formation of protoporphyrin 9 preincubated for 2 hrs followed by compound washout measured after 24 hrs by HPLC-based fluorescence analysis. It counts as ADME, cell-based. Conditions: mcf7r. In outline: as §3
Data set [10] is described as follows: Drug metabolism in human doxorubicin resistant MCF7/R cells assessed as formation of protoporphyrin 9 at 100 uM after 6 hrs by fluorescence spectrometer relative to ALA. The data set is classed as ADME, cell-based. Conditions: mcf7r. Put shortly:
(§4)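 MCF-7R monolayers exposed 6 h at 37 °C to ALA, conjugates or ALA hexyl/octyl esters at 1–100 μM in serum-free medium. PpIX emission at 635 nm (405 nm excitation; spectra 600–750 nm) read in wells. Untreated controls subtracted; mean of triplicates in arbitrary units.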

The subject of data set [11] is KB. Briefly: Dark toxicity against human KB cells assessed as cell survival at 100 uM after 24 hrs by MTT assay. It counts as cell-based.
Data set [12] relates to CNE-2. Briefly: Phototoxicity in human CNE2 cells assessed as reduction in cell viability preincubated for 4 hrs followed by irradiation with 4 J/cm2 light dose measured after 24 hrs by MTT assay. The data set is classed as functional.
The test system of data set [13] is CNE-2. Briefly: Potency index, ratio of ALA LD80 to test compound LD80 for phototoxicity against human CNE2 cells. It counts as functional.
A short description of data set [14]: Dark toxicity against human KB cells assessed as cell survival at 100 uM after 4 hrs by MTT assay. The data set is classed as cell-based. Conditions: read-out: Survival. Put shortly:
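Cells seeded ~5 × 10^4 per well, grown 48 h, washed with PBS, then exposed to compound in medium for 4 h without irradiation. Incubation then continued for 24 h after prodrug removal. Viability by MTT (1 mg/mL, 2 h), formazan dissolved in DMSO, A570, expressed as percentage of untreated control wells on the same plate. Triplicate.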

Data set [15] deals with KB. As to the kind of experiment: Dark toxicity against human KB cells preincubated for 4 hrs followed by compound washout measured after 24 hrs by MTT assay. It counts as cell-based. In outline: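 KB cells seeded ~5×10^4/well, grown 48 h, PBS-washed, then exposed to compound for 4 h without irradiation. Medium replaced and cells kept a further ~24 h. Survival by MTT (1 mg/mL in EMEM, 2 h), formazan dissolved in DMSO, A570, expressed as % of untreated control wells. Triplicate wells.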

The nature of data set [16]: Drug metabolism in mouse PAM212 cells assessed as formation of protoporphyrin 9 at 0.01 mM after 6 hrs by fluorescence spectrometer relative to ALA. The data set is classed as ADME, cell-based. Conditions: pam212, 6 h, 10 µM.
Data set [17] is described as follows: Drug metabolism in human doxorubicin resistant MCF7/R cells assessed as formation of protoporphyrin 9 after 6 hrs by fluorescence spectrometer. It counts as ADME, cell-based. Conditions: mcf7r. Put shortly:
as §4

Data set [18] in a line: Drug metabolism in human KB cells assessed as formation of protoporphyrin 9 at 50 uM after 2 to 24 hrs by fluorescence spectrometer. The data set is classed as ADME, cell-based. In outline: as §1
Data set [19] is described as follows: Drug metabolism in human MCF7 cells assessed as formation of protoporphyrin 9 at 50 uM after 6 hrs by fluorescence spectrometer. It counts as ADME, cell-based. Conditions: mcf7, 6 h. In outline: (§5)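 MCF-7 or MCF-7R cells incubated 6 h at 37 °C with 50 μM conjugate, or with 50 μM ALA and HPO as a 1:1 mixture, in serum-free medium. PpIX fluorescence read in wells at 405/635 nm, untreated-well values subtracted, triplicate.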

Data set [20] is described as follows: Drug metabolism in human KB cells assessed as formation of protoporphyrin 9 at 50 uM after 24 hrs by fluorescence spectrometer relative to ALA. The data set is classed as ADME, cell-based. In outline:
as §1

The test system of data set [21] is KB. As to the kind of experiment: Phototoxicity in human KB cells assessed as cell survival at 10 uM preincubated for 4 hrs followed by irradiation with blue light at 2.5 J/cm2 and subsequent incubation for 18 hrs measured after 24 hrs post treatment by MTT assay relative to control. It counts as functional. Conditions: light or radiation study, read-out: Survival. Put shortly: as §2

The nature of data set [22]: Prodrug conversion in human KB cells assessed as accumulation of ALA at 100 uM after 2 hrs by HPLC-based fluorescence analysis relative to ALA. It counts as ADME, cell-based. In outline: (§6)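 KB or MCF-7R cells incubated 2 h with 100 μM ALA or conjugate, then extracted with CelLytic. Lysate ALA derivatised with acetylacetone/ethanol/water (15/45/40) plus 10% formaldehyde at 100 °C for 10 min. Analysed by C18 HPLC with fluorescence detection (excitation 370 nm, emission 460 nm) against spiked-lysate calibration. Normalised per mg protein.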

A short description of data set [23]: Prodrug conversion in human doxorubicin resistant MCF7/R cells assessed as accumulation of ALA at 100 uM after 2 hrs by HPLC-based fluorescence analysis relative to ALA. It counts as ADME, cell-based. Conditions: mcf7r. Put shortly:
as §6

The nature of data set [24]: Drug metabolism in human MCF7 cells assessed as formation of protoporphyrin 9 preincubated for 2 hrs followed by compound washout measured after 24 hrs by HPLC-based fluorescence analysis. Conditions: mcf7, 24 h. The data set is classed as ADME, cell-based. In outline:
as §3

Data set [25] is described as follows: Drug metabolism in human doxorubicin resistant MCF7/R cells assessed as formation of protoporphyrin 9 at 1 to 100 uM after 6 hrs by fluorescence spectrometer. Conditions: mcf7r. The data set is classed as ADME, cell-based. Put shortly: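 Cells seeded ~5 × 10^4 per well and grown 48 h, washed with PBS. Then 6 h at 37 °C with 1–100 μM prodrug in serum-free medium. PpIX fluorescence read with excitation 405 nm and emission 635 nm (scan 600–750 nm, 515 nm long-pass filter). Values are mean intensity in arbitrary units after subtracting no-prodrug control wells. Triplicate.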

Data set [26] is described as follows: Drug metabolism in human doxorubicin resistant MCF7/R cells assessed as formation of protoporphyrin 9 at 50 uM after 6 hrs by fluorescence spectrometer. Conditions: mcf7r. It counts as ADME, cell-based. In outline:
as §5

The test system of data set [27] is CNE-2. Briefly: Phototoxicity in human CNE2 cells assessed as reduction in cell viability preincubated for 4 hrs followed by irradiation with 6 J/cm2 light dose measured after 24 hrs by MTT assay. It counts as functional.
The nature of data set [28]: Drug metabolism in human doxorubicin resistant MCF7/R cells assessed as formation of protoporphyrin 9 at 100 uM after 6 hrs by fluorescence spectrometer. Conditions: mcf7r. It counts as ADME, cell-based. Put shortly: as §4

Regarding `CCc1c(O)c(=O)ccn1CCOCCOCCOC(=O)CCC(=O)CN.Cl`, the Drug metabolism entry in [1], in data set [2], in [3], in data set [8] and in data set [9] was “Metabolite_Detected” each time. Also, the Activity entry in data set [4] was “Dose-dependent effect”; in data set [5], “Dose-dependent effect”; in data set [6] it was “Dose-dependent effect”; in data set [7], “Non-Toxic”; in data set [11], “Non-Toxic”. Besides, the values for the CC50 in data set [4], in data set [5] and in data set [6] were 19.6 µM, 15.8 µM and 11.3 µM, respectively. In data set [10], the “fold change (FC)” value was 20.

`CCCCCCOC(=O)CCC(=O)CN` [HEXAMINOLEVULINATE]: the Drug metabolism entry in [1] is given as “Metabolite_Detected”. The Activity result in data set [4] was “Dose-dependent effect”; in [5], “Dose-dependent effect”; in data set [6], “Dose-dependent effect”; in data set [15], “Toxic”. Also, the CC50 in data set [4] was 2.6 µM; in data set [5], 9.3 µM; in data set [6], 8.4 µM. In data set [12], the LD80 is 0.03 mM. The Ratio in data set [13] was 40. The viability at 4 h, 100 µM in data set [14] was 9%.

In the case of `COC(=O)CCC(=O)CNC(=O)[C@H](Cc1ccccc1)NC(C)=O`, the “fold change (FC)” value in data set [16] worked out at 5.

Consider `CCCCCCCCOC(=O)CCC(=O)CN`, for which the viability at 4 h, 100 µM in data set [14] came out at 14%. For the same compound, the Activity result in data set [15] is reported as “Toxic”.

In the case of `CCc1c(O)c(=O)ccn1CCCCCCCCOC(=O)CCC(=O)CN.Cl.Cl`, the Drug metabolism result is on record as “Dose-dependent effect” in data set [17]; “Metabolite_Detected” in data set [18]; “Metabolite_Detected” in [2]; “Metabolite_Detected” in [19]; “Metabolite_Detected” in data set [3]; “Metabolite_Detected” in data set [8]. In addition, the Drug metabolism entry in [9], in data set [24] and in [26] was “Metabolite_Detected” each time. Also, the “fold change (FC)” value in data set [20] worked out at 8; in data set [22], 6; in data set [23] it was 6. Moreover, the Activity result in [4] is “Dose-dependent effect”; in data set [5], “Dose-dependent effect”; in data set [6], “Dose-dependent effect”; in data set [7] it was “Non-Toxic”; in data set [11], “Non-Toxic”. Besides, the CC50 worked out at 3.1 µM in data set [4], 10.9 µM in [5] and 4.2 µM in [6]. For the same compound, the viability at 10 µM in data set [21] was under 6%. In addition, the Flu intensity in data set [25] lay within 2 to 25 a.u.

With `NCC(=O)CCC(=O)O` [AMINOLEVULINIC ACID], the Drug metabolism result in data set [2] is “Metabolite_Notdetected”; in data set [28], “Metabolite_Detected”. In addition, the Activity result was “Dose-dependent effect” in [4]; “Dose-dependent effect” in [5]; “Dose-dependent effect” in [6]; “Non-Toxic” in [7]; “Non-Toxic” in [11]. Besides, the CC50 in [4] was 124 µM; in [5] it was 131 µM; in [6] it was 122 µM. Moreover, the LD80 in data set [27] is 0.75 mM.
